Data reported in ChEMBL document CHEMBL4392827, “Tryptamine derivatives disarm colistin resistance in polymyxin-resistant gram-negative bacteria” (Bioorg Med Chem, 2019).
The source made the active and inactive calls. The rule behind the calls is not given here.

Assays:
[1] = system: Acinetobacter baumannii; assay: Potentiation of colistin-induced antimicrobial activity against colistin-resistant Acinetobacter baumannii ATCC 17978 expressing mcr1 gene assessed as fold reduction in colistin MIC at 60 uM after 18 hrs by broth microdilution assay; type: functional
Summary of the method: (§1)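 Checkerboard-style resensitization following adapted CLSI broth microdilution. Bacteria were grown 4–6 h in CAMHB and subcultured to 5×10^5 CFU/mL. Adjuvant was added from DMSO stock and held constant while colistin was serially diluted in the dosed subculture. Plates were incubated stationary at 37°C for 18 h, then MICs were read. Fold reduction was taken relative to the colistin MIC without adjuvant.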

[2] = system: Acinetobacter baumannii; assay: Potentiation of colistin-induced antimicrobial activity against colistin-resistant Acinetobacter baumannii isolate 3941 assessed as fold reduction in colistin MIC at 60 uM after 18 hrs by broth microdilution assay; type: functional; summary of the method: as §1
[3] = system: Escherichia coli; assay: Toxicity in Escherichia coli ATCC 25922 after 18 hrs by broth microdilution assay; type: organism-based; details: in vitro
Summary of the method: (§2)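 Single-agent MIC per CLSI broth microdilution. Cells from a 4–6 h culture in cation-adjusted Mueller-Hinton broth adjusted to 5 ×10^5 CFU/mL. Compound (DMSO stock) added to 200 μM top concentration and twofold serially diluted six times, with an untreated control row. Plates sealed and incubated stationary at 37°C for 18 h before MIC read.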

[4] = system: Escherichia coli; assay: Potentiation of colistin-induced antimicrobial activity against colistin-resistant Escherichia coli ATCC 25922 expressing mcr1 gene assessed as fold reduction in colistin MIC at 60 uM after 18 hrs by broth microdilution assay; type: functional; summary of the method: as §1
[5] = system: Acinetobacter baumannii; assay: Potentiation of colistin-induced antimicrobial activity against colistin-resistant Acinetobacter baumannii isolate 4112 assessed as fold reduction in colistin MIC at 60 uM after 18 hrs by broth microdilution assay; type: functional; summary of the method: as §1
[6] = system: Acinetobacter baumannii; assay: Potentiation of colistin-induced antimicrobial activity against Acinetobacter baumannii ATCC 17978 assessed as fold reduction in colistin MIC at 60 uM after 18 hrs by broth microdilution assay; type: functional
Summary of the method: (§3)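 Bacteria grown 4–6 h in cation-adjusted Mueller-Hinton broth and diluted to 5 ×10^5 CFU/mL. Adjuvant from DMSO stock held at fixed 60 μM while colistin is twofold serially diluted in the same adjuvant-dosed broth. Plates sealed and kept stationary at 37°C for 18 h. Colistin MIC read and fold reduction taken relative to colistin alone.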

[7] = system: Klebsiella pneumoniae; assay: Potentiation of colistin-induced antimicrobial activity against colistin-resistant Klebsiella pneumoniae isolate A5 assessed as fold reduction in colistin MIC at 60 uM after 18 hrs by broth microdilution assay; type: functional; summary of the method: as §1
[8] = system: Klebsiella pneumoniae; assay: Potentiation of colistin-induced antimicrobial activity against colistin-resistant Klebsiella pneumoniae isolate C3 assessed as fold reduction in colistin MIC at 60 uM after 18 hrs by broth microdilution assay; type: functional; summary of the method: as §1
[9] = system: Acinetobacter baumannii; assay: Potentiation of colistin-induced antimicrobial activity against colistin-sensitive Acinetobacter baumannii 5075 assessed as fold reduction in colistin MIC at 60 uM after 18 hrs by broth microdilution assay; type: functional; summary of the method: as §3
[10] = system: Acinetobacter baumannii; assay: Potentiation of colistin-induced antimicrobial activity against colistin-resistant Acinetobacter baumannii 4106 assessed as fold reduction in colistin MIC at 60 uM after 18 hrs by broth microdilution assay; type: functional; summary of the method: as §1
[11] = system: Escherichia coli; assay: Potentiation of colistin-induced antimicrobial activity against Escherichia coli ATCC 25922 assessed as fold reduction in colistin MIC at 60 uM after 18 hrs by broth microdilution assay; type: functional; summary of the method: as §3
[12] = system: Acinetobacter baumannii; assay: Toxicity in Acinetobacter baumannii 4106 after 18 hrs by broth microdilution assay; type: organism-based; details: in vitro; summary of the method: as §2
[13] = system: Acinetobacter baumannii; assay: Toxicity in Acinetobacter baumannii ATCC 17978 expressing mcr1 gene after 18 hrs by broth microdilution assay; type: organism-based; summary of the method: as §2
[14] = system: Klebsiella pneumoniae; assay: Toxicity in Klebsiella pneumoniae B9 after 18 hrs by broth microdilution assay; type: organism-based; summary of the method: as §2
[15] = system: Klebsiella pneumoniae; assay: Potentiation of colistin-induced antimicrobial activity against colistin-resistant Klebsiella pneumoniae B9 assessed as fold reduction in colistin MIC at 60 uM after 18 hrs by broth microdilution assay; type: functional; summary of the method: as §1
[16] = system: Acinetobacter baumannii; assay: Potentiation of colistin-induced antimicrobial activity against colistin-resistant Acinetobacter baumannii isolate 3942 assessed as fold reduction in colistin MIC at 60 uM after 18 hrs by broth microdilution assay; type: functional; summary of the method: as §1
[17] = system: Klebsiella pneumoniae; assay: Potentiation of colistin-induced antimicrobial activity against Klebsiella pneumoniae ATCC BAA-2146 expressing NDM1 gene assessed as fold reduction in colistin MIC at 60 uM after 18 hrs by broth microdilution assay; type: functional; summary of the method: as §3
[18] = system: Acinetobacter baumannii; assay: Induction of membrane permeabilization in colistin-resistant Acinetobacter baumannii isolate 3942 at 60 uM measured after 1 hr by SYTO-9/propidium iodide staining based fluorescence assay relative to control; type: functional
Summary of the method: (§4)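 Cells were grown overnight in CAMHB at 37°C, diluted 1:10 and grown 4 h more to an OD600 of ~0.3. They were pelleted, washed with sterile water and resuspended at 1/10 volume in water containing compound. After 1 h at 37°C with shaking, cells were washed and stained with SYTO-9/propidium iodide (1:1, 3 μL/mL) for 15 min at RT. Emission was read at 530 and 645 nm (excitation 485 nm), and the green/red ratio was expressed as % of the untreated control.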

[19] = system: Klebsiella pneumoniae; assay: Induction of membrane permeabilization in colistin-resistant Klebsiella pneumoniae isolate C3 at 60 uM measured after 1 hr by SYTO-9/propidium iodide staining based fluorescence assay relative to control; type: functional; summary of the method: as §4
[20] = Hemolytic activity in sheep erythrocytes assessed as hemolysis at 100 uM incubated for 1 hr under shaking condition by UV-spectrophotometry; type: ADME, cell-based, Ovis aries, Erythrocyte; details: read-out: Activity
Summary of the method: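 Washed sheep erythrocytes (defibrinated blood spun, resuspended in PBS three times) diluted 10-fold in PBS containing compound from DMSO stock. DMSO negative control (0% lysis), 1% Triton X100 positive control (100% lysis). 1 h at 37°C with shaking, then spun 10 min at 10,000 rpm and supernatant diluted 1:40 in distilled water.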

SMILES	fold change (FC) [1]	fold change (FC) [2]	MIC [3] [µM]	fold change (FC) [4]	fold change (FC) [5]	fold change (FC) [6]	fold change (FC) [7]	fold change (FC) [8]	fold change (FC) [9]	fold change (FC) [10]	fold change (FC) [11]	MIC [12] [µM]	MIC [13] [µM]	MIC [14] [µM]	fold change (FC) [15]	fold change (FC) [16]	fold change (FC) [17]	Activity [18]	Activity [19]	hemolysis at 1 h, 100 µM [20] [%]
O=C(NCCc1c[nH]c2cc(F)ccc12)c1cc(Br)c(Br)[nH]1	32	512	> 200	8	512	2	256	512	2	512	2	> 200	> 200	> 200	64	512	2	–	–	–
O=C(NCCc1c[nH]c2ccccc12)c1cc(Br)c(Br)[nH]1	32	256	–	8	512	4	256	1024	2	512	4	–	–	–	2048	512	2	–	–	–
CCCCn1cc(CCNC(=O)c2cc(Br)c(Br)[nH]2)c2ccccc21	0	–	> 200	0	–	–	–	–	–	0	–	> 200	> 200	> 200	0	–	–	inactive	inactive	< 1
O=C(NCc1cc2ccccc2[nH]1)c1cc(Br)c(Br)[nH]1	32	256	> 200	16	512	2	512	2048	2	2048	2	> 200	> 200	> 200	4096	256	0	–	–	–
Cc1cccc2c(CCNC(=O)c3cc(Br)c(Br)[nH]3)c[nH]c12	32	256	> 200	8	256	2	256	512	2	256	2	> 200	> 200	> 200	512	256	2	–	–	–
O=C(NCc1ccc2cc[nH]c2c1)c1cc(Br)c(Br)[nH]1	32	128	> 200	8	256	2	256	512	2	256	2	> 200	> 200	> 200	2048	128	0	–	–	–
O=C(NCCCc1c[nH]c2ccccc12)c1cc(Br)c(Br)[nH]1	32	256	> 200	16	256	4	256	1024	4	512	2	> 200	> 200	> 200	4096	256	2	–	–	–
